High-throughput results from PubChem BioAssay.
KDM4C inh: inhibitors of human demethylase GASC-1 KDM4C; Q9H3R0; GST-KDM4C 2-372, H3K9me3 peptide, LANCE TR-FRET; inhibition, % at 12.5 µM; hit rate 0.15% among 96,000;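 active means mean replicate inhibition above about 25%, with at least 55% of replicates also reaching it, limit read from the data, passing the limit was not always enough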
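System: N-terminal GST-fused human GASC-1 (KDM4C) fragment, residues 2-372 / Amount: 10 nM GST-KDM4C in enzyme reaction / Also added: H3K9me3 peptide with Fe(II)/2OG / Times: 30 min demethylation and 1 h detection at room temperature / Signal: LANCE TR-FRET / Read-out basis: Fall in 671/618 emission ratio as inhibition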
Pf Dd2 inh: inhibitors of Plasmodium falciparum Dd2 growth; hit rate 2.3% among 94,000; AID 1159554; activity change, % at 10 µM; P. falciparum Dd2 growth, SYBR Green, 72 h; hits give low values; in the data active means activity change below about -80%
IDH1 mut inh: blocks human IDH1 R132H reductase activity | O75874 | diaphorase/resazurin fluorescence, 60 min | inhibition, % at 10 µM | hit rate 0.18% among 70,000; in the data active means inhibition above about 34%;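 further: 0% = DMSO and 100% = no enzyme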
Target sequence (O75874 whole entry R132H): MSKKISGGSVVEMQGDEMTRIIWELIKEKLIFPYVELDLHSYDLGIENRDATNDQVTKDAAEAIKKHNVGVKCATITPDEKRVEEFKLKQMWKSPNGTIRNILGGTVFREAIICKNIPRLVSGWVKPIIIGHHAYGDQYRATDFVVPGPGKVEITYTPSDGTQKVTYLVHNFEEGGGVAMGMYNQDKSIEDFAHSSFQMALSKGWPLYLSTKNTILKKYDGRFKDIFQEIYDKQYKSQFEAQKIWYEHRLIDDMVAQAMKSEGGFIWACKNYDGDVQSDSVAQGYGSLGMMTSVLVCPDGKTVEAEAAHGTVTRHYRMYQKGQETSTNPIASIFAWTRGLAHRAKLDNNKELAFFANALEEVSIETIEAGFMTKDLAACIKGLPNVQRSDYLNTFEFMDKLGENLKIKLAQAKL
Numbers without * were called inactive; / = not tested or not shown. This excerpt belongs to a sample that is enriched for hits.

SMILES	KDM4C inh	Pf Dd2 inh	IDH1 mut inh
CN(C)C(=O)c1cccc(-c2cccc(-c3nc(C(=O)NC4CCCCC4)cc4c3[C@H](CCO)N([S@@](=O)C(C)(C)C)C4)c2)c1	-5	-84*	0
Cc1noc(C)c1S(=O)(=O)Nc1ccc2c(c1)C(=O)N([C@H](C)CO)C[C@@H](C)[C@@H](CN(C)C(=O)Nc1ccccc1)OCCCC[C@@H](C)O2	-1	-84*	2
COc1ccc(S(=O)(=O)N(C)C[C@H]2OCCCC[C@H](C)Oc3ccc(NC(=O)c4ccncc4)cc3C(=O)N([C@@H](C)CO)C[C@@H]2C)cc1	-1	-37	2
CCCC(=O)N1CC2(C1)CN(Cc1cccnc1)[C@H](CO)c1[nH]c3cc(OC)ccc3c12	-1	-21	/
C[C@H]1CCCCO[C@@H](CN(C)S(=O)(=O)c2ccccc2)[C@@H](C)CN([C@@H](C)CO)C(=O)c2cc(NS(=O)(=O)c3ccc(F)cc3)ccc2O1	-1	-84*	1
C[C@H](CO)N1C[C@H](C)[C@H](CN(C)C(=O)NC2CCCCC2)Oc2ncc(Br)cc2C1=O	3	6	35*
COc1ccc(S(=O)(=O)Nc2cccc3c2O[C@H](CN(C)Cc2ccc(C(=O)Nc4ccccc4N)cc2)[C@H](C)CN([C@H](C)CO)C3=O)cc1	-3	-87*	0
C/C=C/c1ccc2c(c1)O[C@H](CN(C)CC1CC1)[C@H](C)CN([C@H](C)CO)S2(=O)=O	1	-20	-2
CCC(=O)N(C)C[C@@H]1Oc2cc(C#Cc3ccccc3)ccc2S(=O)(=O)N([C@H](C)CO)C[C@@H]1C	-2	-72	0
C[C@@H]1CN([C@@H](C)CO)C(=O)c2cc(NC(=O)Nc3ccccc3)ccc2O[C@@H](C)CCCCO[C@@H]1CN(C)C(=O)Nc1cccc2ccccc12	-2	-84*	-5
COc1ccc(S(=O)(=O)Nc2ccc3c(c2)C(=O)N([C@@H](C)CO)C[C@H](C)[C@H](CN(C)C(=O)Nc2ccc(C(F)(F)F)cc2)OCCCC[C@H](C)O3)cc1	0	-56	5
CC(=O)CCCCCCCc1[nH]c2ccccc2c(=O)c1O[C@@H]1O[C@H](CO)[C@@H](O)[C@H](O)[C@H]1O	/	/	0
COC(=O)C(C)Sc1nnc2c3ccccc3n(Cc3ccccc3)c2n1 (stereo not given)	/	/	0
Cc1ccc(S(=O)(=O)Nc2ccc3c(c2)CC(=O)N([C@H](C)CO)C[C@H](C)[C@@H](CN(C)C(=O)NC(C)C)O3)cc1	-2	35	0
CN1C(=O)c2cc(NC(=O)C3CC3)ccc2OC[C@@H]2O[C@@H](CC(=O)O)CC[C@@H]21	1	-1	/
C[C@@H]1CN([C@@H](C)CO)C(=O)c2cc(NC(=O)c3ccccc3)ccc2O[C@@H](C)CCCCO[C@@H]1CN(C)C(=O)Nc1ccc(C(F)(F)F)cc1	0	-87*	/
CC(C)NC(=O)N(C)C[C@@H]1Oc2ccc(NS(=O)(=O)c3cn(C)cn3)cc2C(=O)N([C@H](C)CO)C[C@H]1C	4	-2	2
COc1ccccc1CN1C[C@@H](C)[C@H](OC)CN(C)C(=O)c2cc(NC(=O)Nc3ccccc3OC)ccc2OC[C@H]1C	0	-89*	0
C[C@H]1CN([C@@H](C)CO)S(=O)(=O)c2ccc(C#Cc3ccncc3)cc2O[C@H]1CN(C)S(=O)(=O)c1ccc(F)cc1	-3	-89*	1
Cc1cc(Br)c(NC(=O)CSc2nccc(=O)[nH]2)cc1C	/	/	0
C[C@@H]1CCCCO[C@@H](CN(C)CC2CCCCC2)[C@@H](C)CN([C@@H](C)CO)C(=O)c2cc(NC(=O)c3ccccc3)ccc2O1	0	-67	/
C[C@@H](NC(=O)C[C@@H]1C[C@@H]2c3cc(NC(=O)CC4CC4)ccc3O[C@@H]2[C@@H](CO)O1)c1ccccc1	1	-8	0
C[C@@H]1CCCCO[C@@H](CN(C)C(=O)C2CCCCC2)[C@H](C)CN([C@H](C)CO)C(=O)c2cc(NC(=O)Nc3cccc4ccccc34)ccc2O1	-1	-41	-1
COc1ccc(S(=O)(=O)N[C@@H]2CC[C@@H](CC(=O)O)O[C@H]2CO)cc1	1	17	0
C[C@@H]1CN([C@H](C)CO)C(=O)c2cc(NC(=O)CCCN(C)C)ccc2O[C@@H](C)CCCCO[C@H]1CN(C)Cc1ccc(C(F)(F)F)cc1	6	-86*	/
COc1ccc(S(=O)(=O)N(C)C[C@H]2OCCCC[C@@H](C)Oc3ccc(NC(=O)Nc4ccc(C(F)(F)F)cc4)cc3C(=O)N([C@H](C)CO)C[C@@H]2C)cc1	-1	-79	0
COc1ccc(S(=O)(=O)N(C)C[C@@H]2OCCCC[C@H](C)Oc3ccc(NC(=O)Nc4ccc(C(F)(F)F)cc4)cc3C(=O)N([C@@H](C)CO)C[C@H]2C)cc1	0	-86*	/
CN(C)C(=O)c1ccc(-c2cccc(-c3nc(C(=O)NC4CCCC4)cc4c3[C@@H](CCO)N([S@](=O)C(C)(C)C)C4)c2)cc1	2	-74	0
